Screens from PubChem BioAssay.
Sampled rows, rich in hits. Any-hit rate of the full collection: about 4.2%.
TMEM16A act = TMEM16A chloride channel activators or potentiators, primary screen, cell-based, HTS; B-score at 10 µM; 340,000 tested, 0.3% active; AID 623877, 2012; Anoctamin-1 (Mus musculus), Q8BHY3; HEK293 TMEM16A/YFP-H148Q/I152L, iodide quench fluorescence; stronger effect = lower value;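 active = fluorescence-ratio B-score plate-corrected deviation score at least 3 library SD below zero, with starting fluorescence score within 5 deviations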;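 also: channel opened by trigger with iodide after compound preincubation; score built on the fluorescence ratio of max minus min over baseline; more negative score means more quench and so TMEM16A activation or potentiation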
Target sequence (Q8BHY3 whole entry, looked up): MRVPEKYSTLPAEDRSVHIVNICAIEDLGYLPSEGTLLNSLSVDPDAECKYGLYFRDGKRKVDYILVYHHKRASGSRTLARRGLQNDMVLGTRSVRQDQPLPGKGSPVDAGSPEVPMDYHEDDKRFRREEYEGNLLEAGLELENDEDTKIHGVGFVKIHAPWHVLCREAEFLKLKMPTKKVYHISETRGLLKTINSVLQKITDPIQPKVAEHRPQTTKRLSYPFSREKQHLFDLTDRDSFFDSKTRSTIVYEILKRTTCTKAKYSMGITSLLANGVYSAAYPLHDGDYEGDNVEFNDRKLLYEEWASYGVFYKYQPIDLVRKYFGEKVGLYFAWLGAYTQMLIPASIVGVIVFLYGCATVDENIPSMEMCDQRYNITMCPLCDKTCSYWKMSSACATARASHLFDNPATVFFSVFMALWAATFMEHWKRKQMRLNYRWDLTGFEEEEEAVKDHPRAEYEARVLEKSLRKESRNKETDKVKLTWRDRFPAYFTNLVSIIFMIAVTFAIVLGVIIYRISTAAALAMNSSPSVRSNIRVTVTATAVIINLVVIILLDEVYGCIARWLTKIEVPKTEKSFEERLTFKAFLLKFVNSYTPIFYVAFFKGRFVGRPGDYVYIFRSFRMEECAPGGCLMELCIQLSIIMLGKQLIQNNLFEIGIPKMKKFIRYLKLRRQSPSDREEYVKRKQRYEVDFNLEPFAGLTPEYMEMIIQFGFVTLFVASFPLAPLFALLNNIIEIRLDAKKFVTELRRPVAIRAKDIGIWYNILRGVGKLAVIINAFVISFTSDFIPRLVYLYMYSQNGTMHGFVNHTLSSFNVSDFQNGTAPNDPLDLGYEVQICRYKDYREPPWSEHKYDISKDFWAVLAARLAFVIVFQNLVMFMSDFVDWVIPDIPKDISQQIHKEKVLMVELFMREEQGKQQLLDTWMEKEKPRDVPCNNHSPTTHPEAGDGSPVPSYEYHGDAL
CHOP UPR activ = activators of apoptotic CHOP UPR arm, primary screen, cell-based, CHO-CHOP luciferase reporter, luminescence, uHTS. UPR activation; percent of tunicamycin response over DMSO baseline. activation, % at 10 µM. 330,000 tested, 0.34% active;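 active = at 10 µM dose, activation of 40% or more, normalized to positive control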;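 also: 100% = tunicamycin at 10 µg/mL and 0% = DMSO alone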
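assay system = CHO CHOP reporter cells | amount = 500 CHO-CHOP cells per well | buffer or medium = F12 with 10% FBS | incubation = 16-18 h cell attachment, then 6 h compound exposure, 37 °C | detection = luminescence read with Steady-Glo | read-out = percent activation relative to tunicamycin control | controls = tunicamycin high control, DMSO low control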
CHOP inh = inhibitors of CHOP promoter induction, primary screen, cell-based, unfolded protein response, luciferase reporter. CHO-K1 CHOP-promoter luciferase, tunicamycin-induced, 15-18 h. inhibition, % at 10 µM. 220,000 tested, 3.8% active. AID 2732, 2010;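 active = compounds that reduced the stress-induced luciferase reporter signal by more than about 70% of percent inhibition, limit read from the data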;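 also: 0% = tunicamycin plus vehicle and 100% = wells without tunicamycin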
XBP1 UPR activ = activators of adaptive XBP1 UPR arm, primary screen, cell-based, CHO-XBP1 luciferase reporter, luminescence, uHTS; IRE1-XBP1 UPR activation; percent of tunicamycin response, DMSO as zero; activation, % at 20 µM; 330,000 tested, 0.33% active; AID 463104, 2010;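 active = versus positive control, 20 µM dose yields 30% or more activation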;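 also: 100% = tunicamycin at 10 µg/mL and 0% = DMSO only wells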
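Material: IRE1-XBP1 luciferase reporter CHO line / Quantity: one thousand reporter cells per well / Buffer or medium: F12 with 10% serum / Compound: 20 µM single concentration, DMSO 1% / Times: 6 h treatment, 37 °C / Detection: Steady-Glo luciferase glow luminescence, 10 min after reagent addition / Benchmarks: tunicamycin high, DMSO low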
Lipid droplet = inhibitors of hepatocyte lipid droplet formation, primary screen, imaging, high-throughput imaging, BODIPY stain; AML12 mouse hepatocytes, oleate lipid droplets; inhibition, % at 6.5 µM; 240,000 tested, 0.4% active;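 active = lipid droplet intensity inhibited by at least 50%, with more than 500 cells counted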
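Assay system: AML12 hepatocytes (mouse); Probe or stimulus: oleic acid at 100 µM to induce lipid droplet formation; Dosing: compound at 6.5 µM only; Schedule: compound with oleate, overnight; Detection: fluorescence imaging, 20x objective, two fields per well; Measure: % inhibition of lipid droplet signal.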
ANO1 block = TMEM16A chloride channel inhibitors, primary screen, cell-based, HTS. Anoctamin-1 (Mus musculus), Q8BHY3. HEK293 TMEM16A/YFP iodide influx fluorescence, ionomycin. normalized B-score (activity score, 25-100; higher = stronger inhibition) at 10 µM. 310,000 tested, 1.2% active. AID 588511, 2011;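 active = ratio plate-corrected score three or more library SD toward inhibition, starting fluorescence score within five deviations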;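 also: score derived from kinetic fluorescence span divided by baseline fluorescence per well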
Active calls of the source: *.

Results for COc1cc(N=c2ssnc2Cl)cc(OC)c1OC ?
TMEM16A act: inactive; CHOP UPR activ: 4.1; CHOP inh: 94.5*; XBP1 UPR activ: -4.0; ANO1 block: inactive

What do the screens show for `COc1cccc(-c2cc(C(=O)N3CCCc4ccccc43)no2)c1`?
TMEM16A act: inactive; CHOP UPR activ: 3.5; CHOP inh: 73.1*; XBP1 UPR activ: 2.0; Lipid droplet: 32.6; ANO1 block: inactive

Results for CC(C)CN1CCCC(N2CCN(c3cccc(Cl)c3)CC2)C1 (centres undefined) ?
TMEM16A act: inactive; CHOP UPR activ: -0.2; XBP1 UPR activ: -5.5; Lipid droplet: -3.1; ANO1 block: inactive

Results for Cc1ccc(NC(=O)Nc2nnc(Cc3ccc([N+](=O)[O-])cc3)s2)cc1C ?
TMEM16A act: inactive; CHOP UPR activ: 3.7; CHOP inh: 40.5; XBP1 UPR activ: 3.6; Lipid droplet: -23.4; ANO1 block: inactive

Results for O=C(NCc1csc2ccccc12)Nc1cc(Cl)cc(Cl)c1 ?
TMEM16A act: inactive; CHOP UPR activ: 1.5; CHOP inh: 86.3*; XBP1 UPR activ: 1.3; Lipid droplet: 24.2; ANO1 block: inactive

What do the screens show for `O=C(N=Nc1c(O)[nH]c2ccccc12)Nc1ccccc1`?
TMEM16A act: inactive

What do the screens show for `COC(=O)C(CC(=O)c1ccccc1)CC(=O)c1ccccc1`?
TMEM16A act: inactive; CHOP UPR activ: 5.3; XBP1 UPR activ: 6.6; Lipid droplet: -17.6; ANO1 block: inactive

What do the screens show for `O=C(Cn1cnc2ccccc21)NCc1ccccc1`?
TMEM16A act: inactive; CHOP UPR activ: 0.4; CHOP inh: 19.9; XBP1 UPR activ: -2.1; Lipid droplet: -9.9; ANO1 block: inactive

How did C=CCNC(=S)NNC(=O)c1ccccc1OCC do in these assays?
TMEM16A act: inactive; CHOP UPR activ: -1.5; CHOP inh: 10.3; XBP1 UPR activ: -1.8; Lipid droplet: -31.1; ANO1 block: inactive

Results for NC(=O)COC(=O)c1ccccc1Nc1ccc(SC(F)F)cc1 ?
TMEM16A act: inactive; CHOP UPR activ: 2.7; CHOP inh: -16.0; XBP1 UPR activ: -3.3; Lipid droplet: -0.5; ANO1 block: inactive

What do the screens show for `Cc1ccc(-n2[nH]c(C)c(C=Nc3ccc(Br)cn3)c2=O)cc1`?
TMEM16A act: inactive; CHOP UPR activ: 0.9; CHOP inh: 79.6*; XBP1 UPR activ: 3.8; Lipid droplet: 0.7; ANO1 block: inactive

How did CCC(=O)N(C1=C(NC)C(=O)c2ccccc2C1=O)C(C)C do in these assays?
TMEM16A act: inactive; CHOP UPR activ: -0.2; CHOP inh: 16.8; XBP1 UPR activ: 1.4; Lipid droplet: -5.2; ANO1 block: inactive

What do the screens show for `c1ccc(Nc2ccnc(Nc3ccccc3)n2)cc1`?
TMEM16A act: inactive; CHOP UPR activ: 6.0; CHOP inh: 43.5; XBP1 UPR activ: 2.8; Lipid droplet: 15.1; ANO1 block: 25*

How did N#CCCN(C(=O)COC(=O)c1cc(=O)c2ccccc2o1)c1ccccc1 do in these assays?
TMEM16A act: inactive; CHOP UPR activ: -2.0; XBP1 UPR activ: 0.1

How did COc1ccc(-c2nc(CS(=O)(=O)CC(=O)NCc3ccc(F)cc3)c(C)o2)cc1 do in these assays?
TMEM16A act: inactive; CHOP UPR activ: 1.8; XBP1 UPR activ: -5.4; Lipid droplet: -1.3; ANO1 block: inactive

How did CCN(CC)c1ccc(S(=O)(=O)N2CCOCC2)cc1NC(=O)CNCc1cccc(Cl)c1 do in these assays?
TMEM16A act: inactive

How did COc1ccccc1OCCCCOc1ccccc1C(C)=O do in these assays?
TMEM16A act: inactive; CHOP UPR activ: -0.1; CHOP inh: 49.9; XBP1 UPR activ: -1.0; Lipid droplet: 0.1; ANO1 block: 25*

How did CCCCCCOc1ccc(-c2ccc(C#N)cn2)cc1 do in these assays?
TMEM16A act: inactive; CHOP UPR activ: 0.6; CHOP inh: 73.7*; XBP1 UPR activ: -1.6; Lipid droplet: -10.5; ANO1 block: inactive

What do the screens show for `O=C(Nc1ccc(Cl)cc1)c1cc2c(cc1O)[nH]c1ccccc12`?
TMEM16A act: inactive; CHOP UPR activ: 3.2; CHOP inh: 77.1*; XBP1 UPR activ: -2.5; Lipid droplet: -0.5; ANO1 block: inactive

How did CCN(CC)c1ccc(NC(=O)c2cnc3ccccn3c2=O)c(C)c1 do in these assays?
TMEM16A act: inactive; CHOP UPR activ: 2.9; CHOP inh: 80.8*; XBP1 UPR activ: 5.8; Lipid droplet: 13.3; ANO1 block: inactive

How did COc1ccc(C)c2sc(N(CCCN(C)C)C(=O)CS(=O)(=O)c3ccc(F)cc3)nc12 do in these assays?
TMEM16A act: inactive; CHOP UPR activ: -0.6; XBP1 UPR activ: 1.3; ANO1 block: inactive

What do the screens show for `C/C(=N\NC(=O)c1ccc(-n2cnnn2)cc1)c1ccc(C)cc1`?
TMEM16A act: inactive; CHOP UPR activ: 0.3; XBP1 UPR activ: -2.5

What do the screens show for `CCNC(=S)N1CCC(Cc2ccccc2)CC1`?
TMEM16A act: -4.77*; CHOP UPR activ: 0.1; XBP1 UPR activ: -3.3; Lipid droplet: 0.7; ANO1 block: inactive

What do the screens show for `CN(C)c1c([N+](=O)[O-])ncn1C`?
TMEM16A act: -9.62*; CHOP UPR activ: -1.9; CHOP inh: 2.6; XBP1 UPR activ: -2.0; Lipid droplet: 1.9; ANO1 block: inactive

What do the screens show for `O=[N+]([O-])c1ccc(N/N=C/c2sc(N3CCOCC3)nc2-c2ccccc2)c(S(=O)(=O)Nc2ccccc2Cl)c1`?
TMEM16A act: inactive; CHOP inh: 84.5*; Lipid droplet: 8.0

Results for CCN(CC)S(=O)(=O)c1cccc(NC(=O)CCNC(=O)NC23CC4CC(CC(C4)C2)C3)c1 ?
TMEM16A act: inactive; CHOP UPR activ: -0.3; XBP1 UPR activ: -0.1; ANO1 block: inactive

How did C=C(C)COc1ccc(-c2nc(N)nc(C)c2Oc2ccccc2OC)c(O)c1 do in these assays?
TMEM16A act: inactive; CHOP UPR activ: -1.3; CHOP inh: 84.5*; XBP1 UPR activ: -0.3; ANO1 block: inactive
